Screens (PubChem)
In the library only some 2% were active in any assay of this set; here they are far more common.
ARFGAP1 inhibitor: inhibitors of rat ARFGAP1 GAP activity, primary screen, biochemical, fluorescence polarization, GDP tracer; 360,000 tested, 0.26% active; ADP-ribosylation factor GTPase-activating protein 1 (Rattus norvegicus), Q62848; Arfgap1-stimulated ARF1 GTP hydrolysis, GDP FP detection; inhibition, % at 16.5 µM;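 active = inhibition above a per-plate limit, mean inhibition of low control wells plus 3 SD, cut at about 25% in these data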;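 also: 0% = DMSO wells with enzyme and 100% = wells lacking Arfgap1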
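Material: truncated rat Arfgap1 GAP domain; Incubation: compound-enzyme preincubation 20 min, reaction 120 min, detection 60 min, 25 °C; Read-out: percent inhibition of Arfgap1-stimulated GTP hydrolysis; Technique: FP, GDP Alexa 633 tracer displaced from anti-GDP antibody, 620/688 nm; Controls: No-Arfgap1 wells (100%) versus DMSO full-reaction wells (0%); Replication: single well per compound.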
ASAP1 inh: inhibitors of human ASAP1 ArfGAP activity, primary screen, biochemical, fluorescence polarization. 360,000 tested, 0.19% active. inhibition, % at 16.5 µM. Arf-GAP with SH3 domain, ANK repeat and PH domain-containing protein 1 (Homo sapiens), …. ASAP1-stimulated ARF1 GTP hydrolysis, GDP FP detection. AID 624377, 2012; in the data active = inhibition above about 25%;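 also: 0% = vehicle with enzyme and substrate and 100% = no enzyme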
TDP2 absorb: human TDP2 enzyme inhibitors, primary screen, biochemical, epi absorbance, recombinant enzyme; Tyrosyl-DNA phosphodiesterase 2 (Homo sapiens), O95551; T5PNP hydrolysis, p-nitrophenol absorbance 415 nm; inhibition, % at 12.8 µM; 370,000 tested, 0.34% active; AID 720702, 2013;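 active = inhibition above the mean of all tested compounds plus 3 SD, set per campaign, cut at about 25% in these data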;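 also: 0% = DMSO with enzyme and 100% = buffer with substrate but no TDP2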
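Test system: human TDP2 enzyme; Input: 120 nM TDP2 per well; Buffer or medium: Mg2+-containing Tris-HCl buffer, pH 7.5; Reagent: 5 mM T5PNP; Dosing: 12.8 µM single point, 1% DMSO; Incubation: reaction 2 h, 37 °C; Detection: p-Nitrophenol epi absorbance; Read-out: % inhibition relative to enzyme-containing and enzyme-free wells; Replicates: single well per compound.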
LEDGF integ inh: blockers of LEDGF/p75-dependent integrase strand transfer – biochemical, TR-FRET, high throughput, primary screen | inhibition, % at 3.7 µM | HIV-1 integrase (with human LEDGF/p75) | TR-FRET IN-LEDGF/p75 DNA integration, Eu/Cy5 | 370,000 tested, 0.64% active;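 active = inhibition above the screen-wide mean plus 3 SD, cut at about 13% in these data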;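 also: signal is the Cy5 over europium emission ratio at 671 and 618 nm; 0% = plate median of compound wells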
UHRF1 MBD2 ctr: UHRF1 methylated DNA binding inhibitors, primary screen, counter-screen for MBD2 inhibitor project, biochemical, TR-FRET, human UHRF1, single concentration. UHRF1 binding to methylated oligo. inhibition, % at 4.4 µM. 370,000 tested, 0.75% active; in the data active = inhibition above about 21%;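 also: UHRF1 SRA domain binding a hemimethylated CpG hairpin DNA probe; 0% = median of test compound wells and 100% = reference inhibitor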
Target sequence (Q96T88 whole entry, looked up, the tested form may be a part): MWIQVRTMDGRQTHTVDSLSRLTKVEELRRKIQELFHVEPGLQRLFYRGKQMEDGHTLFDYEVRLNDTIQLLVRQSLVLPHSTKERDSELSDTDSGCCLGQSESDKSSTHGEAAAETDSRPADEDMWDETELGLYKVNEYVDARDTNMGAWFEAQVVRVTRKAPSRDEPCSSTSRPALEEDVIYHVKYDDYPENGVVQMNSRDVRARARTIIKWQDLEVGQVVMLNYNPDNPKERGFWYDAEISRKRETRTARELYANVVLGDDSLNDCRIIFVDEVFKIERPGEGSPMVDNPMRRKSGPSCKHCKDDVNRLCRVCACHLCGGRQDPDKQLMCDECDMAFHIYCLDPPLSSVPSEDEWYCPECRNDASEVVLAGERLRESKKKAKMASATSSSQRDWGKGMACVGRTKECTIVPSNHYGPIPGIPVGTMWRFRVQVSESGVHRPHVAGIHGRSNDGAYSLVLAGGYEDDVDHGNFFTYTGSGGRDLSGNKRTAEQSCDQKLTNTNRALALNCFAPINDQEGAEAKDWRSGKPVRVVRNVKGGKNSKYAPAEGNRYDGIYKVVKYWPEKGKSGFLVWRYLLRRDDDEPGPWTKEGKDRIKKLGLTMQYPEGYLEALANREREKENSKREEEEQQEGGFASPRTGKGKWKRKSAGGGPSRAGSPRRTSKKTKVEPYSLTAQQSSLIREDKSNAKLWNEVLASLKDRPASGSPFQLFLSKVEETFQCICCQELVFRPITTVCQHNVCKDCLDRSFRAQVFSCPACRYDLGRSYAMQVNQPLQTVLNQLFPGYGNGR
MBD2 DNA inh: inhibitors of MBD2 binding to methylated DNA, primary screen, biochemical, TR-FRET, DNA-binding domain, human; MBD2 binding to methylated oligonucleotide; Methyl-CpG-binding domain protein 2 (Homo sapiens), Q9UBB5; inhibition, % at 4.4 µM; 370,000 tested, 0.31% active; in the data active = inhibition above about 13%
UHRF1 ctr MBD2: UHRF1 methylated DNA binding inhibitors, counter-screen for MBD2 inhibitor project, biochemical, TR-FRET, human UHRF1. shares compounds with MBD2 DNA inh. UHRF1 binding to methylated oligonucleotide. inhibition, % at 4.4 µM. 1,000 tested, 25% active; in the data active = inhibition above about 21%;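 also: UHRF1 SRA domain binding a labeled hemimethylated CpG hairpin DNA; 0% = vehicle only and 100% = reference inhibitor with vehicle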
MBD2 confirm: inhibitors of MBD2 binding to methylated DNA, confirmation, biochemical, TR-FRET, DNA-binding domain, human | shares compounds with MBD2 DNA inh | TR-FRET MBD2-DBD binding to methylated oligonucleotide | inhibition, % at 4.4 µM | 1,000 tested, 26% active
TDP2 confirm: human TDP2 enzyme inhibitors, retest, confirmation, biochemical, epi absorbance, recombinant enzyme. absorbance read-out. shares compounds with TDP2 absorb. inhibition, % at 12.8 µM. AID 743263, 2014. 1,100 tested, 22% active; in the data active = inhibition above about 25%;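 also: 0% = vehicle with enzyme and 100% = no enzyme buffer only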
IN multimer up: HIV-1 IN multimer formation enhancers, counter-screen for LEDGF/p75 integration inhibitor project, biochemical, TR-FRET | shares compounds with LEDGF integ inh | TR-FRET HIV-1 integrase multimerization | activation, % at 7.7 µM | 2,000 tested, 17% active | AID 1053131, 2014; in the data active = activation above about 8.9%
TR-FRET interf: TR-FRET optical interference artefacts, confirmation, artefact control for LEDGF/p75-dependent integration inhibitor project, biochemical, HIV-1 IN multimerization; TR-FRET optical interference counterscreen; shares compounds with LEDGF integ inh; inhibition, % at 7.7 µM; 2,000 tested, under 10 active; AID 1053135, 2014;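 active = inhibition above the mean over all tested compounds plus 3 SD, which no compound reached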;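 also: 0% = integrase with antibodies and DMSO and 100% = antibodies without integrase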
LEDGF integ conf: inhibitors of HIV-1 IN-LEDGF/p75 DNA integration, confirmation, biochemical, TR-FRET | TR-FRET LEDGF/p75-dependent HIV-1 integration | AID 1053136, 2014 | inhibition, % at 3.7 µM | shares compounds with LEDGF integ inh | 2,000 tested, 36% active
An asterisk follows results filed as active; / = no result given. Rule as the data show it, unless noted: active = inhibition above about 14%; inactive = the rest.

SMILES	ARFGAP1 inhibitor	ASAP1 inh	TDP2 absorb	LEDGF integ inh	UHRF1 MBD2 ctr	MBD2 DNA inh	UHRF1 ctr MBD2	MBD2 confirm	IN multimer up	TR-FRET interf	LEDGF integ conf	others
COc1ccc(OC)c(NC(=O)C2(C)CCN2C(=O)CCC2CCCC2)c1 (centres undefined)	1	3	-4	0	1	-2	/	/	/	/	/
N#Cc1c(SCC(=O)Nc2nccs2)sc2c(O)cc(=O)[nH]c12	-7	3	14	18*	77*	35*	27*	15*	44*	-156	34*
c1coc(-c2nnc(-c3ccco3)nn2)c1	1	2	10	61*	77*	33*	77*	35*	11*	-58	86*
COc1cc(/C=C2\C(=O)N(c3cccc(C(=O)O)c3)N=C2C)ccc1OCc1ccccc1	0	-9	21	3	-5	-3	/	/	/	/	/
Cc1ccnc(NC(=S)NC(=O)/C=C/c2ccco2)c1	3	9	-2	16*	1	0	/	/	0	-2	9
CC(=O)C1C(c2ccccc2)c2c(n[nH]c2C)CC1(C)O (centres undefined)	-15	3	-21	3	9	6	/	/	/	/	/
COc1nc(C)cc(C)c1S(=O)(=O)c1ccc(Cl)cc1	9	17	-13	2	2	0	/	/	/	/	/
Cc1cc2ncn(/N=C/c3cccnc3)c2cc1C	-3	8	8	4	6	4	/	/	/	/	/
O=C(O)c1cccc(-c2ccc(/C=c3/sc4nc5ccccc5n4c3=O)o2)c1	-10	7	9	46*	81*	34*	54*	19*	11*	-54	20*
CCOc1ccc(NC(=O)CN(C)C(=O)c2cc3c(s2)CCC3)cc1OCC	-2	9	-1	16*	27*	17*	24*	20*	14*	-69	18*
CCn1c(=O)n(CC(=O)N2CCN(c3ccc(F)cc3)CC2)c(=O)c2ccccc21	/	/	-1	0	-3	-1	/	/	/	/	/
Cc1ccc(-n2c(SCC(=O)Nc3ccc4cn[nH]c4c3)nnc2-c2ccccc2)cc1	/	/	-17	4	-2	1	/	/	/	/	/
Cc1c(C=O)c(C=O)c(C)n1Cc1ccccc1	-10	1	25*	22*	31*	16*	4	4	-2	11	12	TDP2 confirm=1
COC(=O)C1=C(C)N(Cc2cccc(C(F)(F)F)c2)C(=NCc2ccccc2C(F)(F)F)NC1c1cccc(C(F)(F)F)c1 (centres undefined)	20	-6	-7	-4	0	-4	/	/	/	/	/
CN(C)c1ccc(O)c2c1CC1CC3[C@@H](N(C)C)C(=O)C(C(N)=O)=C(O)[C@]3(O)C(=O)C1=C2O (some centres undefined)	-4	-5	10	77*	80*	35*	36*	15*	51*	-182	48*
CCC1=NN2C(=N)/C(=C\c3ccc(SCc4ccco4)o3)C(=O)N=C2S1	12	5	6	50*	56*	20*	20	4	5	-25	27*
COc1cc(/C=N/Nc2nc(Nc3ccccc3)nc(-n3nc(C)cc3C)n2)cc(OC)c1OC	-7	2	-15	5	-7	2	/	/	/	/	/
CCCCn1c(NS(=O)(=O)c2ccccc2)c(S(=O)(=O)c2ccc(C)cc2)c2nc3ccccc3nc21	-18	-16	89*	23*	17	21*	-4	14*	2	-6	73*	TDP2 confirm=95*
CCOc1cccc(=O)c2c(C)n(-c3ccc(C(=O)O)cc3)c(C)c12	-8	-9	13	76*	88*	31*	10	2	3	-17	30*
CCOC(=O)[C@@]12CN(C(=O)OC(C)(C)C)CC=C1N(Cc1ccc(OC)cc1)C(=O)[C@H]2CC(=O)N1CCN(C(=O)c2ccco2)CC1	/	/	13	-3	-1	3	/	/	/	/	/
CC(C)(C)c1nnc(N/N=C/c2cc(Br)ccc2O)n(N)c1=O	-4	1	2	-7	-9	-8	/	/	/	/	/
Cc1[nH]n(-c2ccccc2)c(=O)c1C(c1ccc(C(=O)O)cc1)c1c(C)[nH]n(-c2ccccc2)c1=O	15	-4	99*	34*	20	20*	11	2	6	-20	14*	TDP2 confirm=25*
O=Cc1ccc2oc3nc4n(c(=O)c3c(=O)c2c1)CCCS4	8	10	-12	20*	16	18*	38*	36*	17*	-63	32*
